One may read the inhibition in vivo as the share of the control response that was lost under treatment.

Common to all, as to format: functional
In experiment [1] the test system is Cavia porcellus. Briefly: Antitussive activity in guinea pig assessed as inhibition of citric acid-induced coughing at 0.25 umol, intracerebroventricularly administered as single dose after 3 mins relative to control. The essentials:
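Unrestrained conscious Dunkin-Hartley guinea pigs with a 22-gauge guide cannula in the lateral ventricle, placed stereotaxically under anaesthesia, recovered 4 days. Single icv dose in 10 µL of Tween 80/saline (5:95). 3 min later, 8-min 0.5 M citric acid aerosol (0.5 mL/min) in an airtight chamber. Cough sounds recorded and episodes counted. % inhibition vs vehicle group; one-way ANOVA with Bonferroni tests.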

Experiment [2] concerns Cavia porcellus. Briefly: Antitussive activity in guinea pig assessed as inhibition of citric acid-induced coughing at 0.26 mmol/kg, po administered as single dose after 30 mins. Also on record: scale not given: the % may be the effect or the level left. The essentials:
(§1)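 Unrestrained conscious Dunkin-Hartley guinea pigs, randomised, given a single oral dose of 100 mg/kg in Tween 80/saline (5:95). 30 min later, 8-min 0.5 M citric acid aerosol (0.5 mL/min) in an airtight chamber. Cough episodes counted from recorded sounds. % inhibition vs vehicle group (n = 4-8); ANOVA with Bonferroni tests.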

Experiment [3] relates to Cavia porcellus. Briefly: Antitussive activity in guinea pig assessed as inhibition of citric acid-induced coughing at 0.26 mmol/kg, ip administered as single dose after 30 mins. To be noted: 0.5 h. The essentials:
(§2)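 Unrestrained conscious Dunkin-Hartley guinea pigs, randomised, given a single ip dose in DMSO. 30 min later, 8-min 0.5 M citric acid aerosol (0.5 mL/min) in an airtight chamber. Cough sounds recorded and episodes counted. % inhibition vs vehicle group (n = 4-8); one-way ANOVA with Bonferroni tests.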

Experiment [4] concerns Cavia porcellus. Briefly: Antitussive activity in guinea pig assessed as inhibition of citric acid-induced coughing at 0.33 mmol/kg, ip administered as single dose after 30 mins. To be noted: 0.5 h. The essentials: as §2
Experiment [5] deals with Cavia porcellus. Briefly: Antitussive activity in guinea pig assessed as inhibition of citric acid-induced coughing at 0.33 mmol/kg, po administered as single dose after 30 mins. Also noted: scale not given: the % may be the effect or the level left. The essentials: as §1

Regarding `CC[C@H]1[C@H]2[C@@H](CCCN3C([C@@H]4C[C@H](C)C(=O)O4)=CC(=O)[C@@]23OC)O[C@]12C=C(C)C(=O)O2`, in the experiment with Cavia porcellus [1], the “inhibition (INH)” value amounted to 10%.
Regarding `CC[C@H]1[C@H]2[C@@H](CCCN3C([C@@H]4C[C@H](C)C(=O)O4)=CC(=O)[C@@]23O)O[C@]12C=C(C)C(=O)O2` [STEMOENONINE], the “inhibition (INH)” value in the experiment on Cavia porcellus [1] was 10%.
With `CC[C@H]1[C@H]2[C@@H](CCCN3[C@H]2CC[C@H]3[C@@H]2C[C@H](C)C(=O)O2)O[C@]12C=C(C)C(=O)O2` [STEMONININE], the Activity in the experiment on Cavia porcellus [2] is 70%. In addition, the inhibition in vivo at 260 µmol/kg with Cavia porcellus [3] was found to be 90%. Besides, the “inhibition (INH)” value in the experiment with Cavia porcellus [1] was determined as 10%.
As for `CC[C@H]1[C@H]2[C@@H](CCCN3C(=O)CC[C@@H]23)O[C@]12C=C(C)C(=O)O2` [STEMONINOAMIDE], the inhibition in vivo at 330 µmol/kg in the experiment with Cavia porcellus [4] stood at 90%. Further, the Activity in the experiment on Cavia porcellus [5] is given as 70%. For the same compound, in the experiment with Cavia porcellus [1], the “inhibition (INH)” value was 10%.

The record behind these values is ChEMBL document CHEMBL1157387, “Antitussive stemoninine alkaloids from the roots of Stemona tuberosa” (2008).
